# Bioassay records (PubChem BioAssay)
# NOD2 RIPK2 PPI = blocks binding of human NOD2 to RIPK2; AID 624267; CHO BLA complementation NOD2-RIPK2, CCF4 ratio; actives 0.38% (n = 360,000); inhibition, % at 4.98 µM; in the data active = inhibition above about 21%;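 also: 0% = vehicle only and 100% = reference blocker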
# beta cell repl = MIN6 beta-cell proliferation induction; proliferation, % at 10 µM; AID 2380; MIN6 cells proliferation, ATPlite luminescence, 48 h; cells starved in 0.2% serum; 100% = growth in 10% serum; actives 0.29% (n = 330,000);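 active = compounds whose signal lies at least 3.5 SD above the mean of all wells on their plate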;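 also: 0% = DMSO-treated cells in low-serum medium and 100% = 10% serum control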
# TLR4-MyD88 BLA = inhibitors of human TLR4-MyD88 binding. HeLa CL3-4 TLR4/MyD88 BLA complementation, FRET ratio. inhibition, % at 8.4 µM. actives 0.18% (n = 200,000); in the data active = inhibition above about 25%;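 also: 0% = vehicle and 100% = reference inhibitor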
# TLR9-MyD88 block = blocks human TLR9 binding to MyD88 | Q9NR96+Q99836 | CHO BLA complementation TLR9-MyD88, CCF4 FRET ratio | inhibition, % at 4.98 µM | actives 0.21% (n = 340,000);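 active = inhibition above the mean over all tested compounds plus 3 SD, cut at about 21% in these data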;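 also: 0% = DMSO only wells and 100% = clavulanate BLA inhibitor control wells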
# MC4R antagonist = antagonists of human melanocortin 4 receptor (MC4R). actives 0.48% (n = 360,000). inhibition, % at 6.5 µM. MC4R-expressing cells, MTII-stimulated cAMP, LANCE TR-FRET. AID 540295;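 active = inhibition above its plate's cutoff, the mean of tested wells on that plate plus 3 SD, cut at about 29% in these data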;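 also: 0% = Melanotan II alone and 100% = Melanotan II plus saturating MCL0020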
#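 Material: U2OS-MC4R stable cell line | Reagent: Melanotan II challenge after compound preincubation | Doses: One concentration, 6.5 µM nominal | Incubation: 30-min compound preincubation, 1-h Melanotan II challenge, 1-h detection, room temperature | Signal: TR-FRET cAMP assay | Replicates: One well per compound, no replicates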
# MC4R barr agon = human MC4R agonism via beta-arrestin; U2OS MC4R beta-arrestin complementation, luminescence; percent of melanotan II response, DMSO zero; P32245; actives 0.98% (n = 360,000); activation, % at 8.9 µM;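 active = activation above a per-plate cutoff, the mean activation of sample wells on that plate plus 3 SD, cut at about 8% in these data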
# MC4R barr conf = human MC4R beta-arrestin agonism confirmation | shares compounds with MC4R barr agon | U2OS MC4R beta-arrestin recruitment, luminescence; scaled DMSO 0%, Melanotan II 100% | activation, % at 8.9 µM | actives 31% (n = 2,400) | AID 602192;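 active = mean activation across replicates above the hit cutoff set in the earlier primary screen, cut at about 8% in these data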
# MOR DOR agonist = activates mu-delta opioid heterodimer, MC4R agonist counter-screen; shares compounds with MC4R barr agon; U2OS PathHunter beta-arrestin, beta-gal luminescence; percent of deltorphin B response, DMSO zero; activation, % at 9.2 µM; actives 5.8% (n = 2,400);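 active = mean activation across replicates exceeds the hit threshold derived in the earlier primary screen, cut at about 18% in these data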;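 also: 100% = deltorphin B at 0.9 µM final and 0% = DMSO alone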
# NOD2-RIPK2 conf = confirmation of human NOD2-RIPK2 interaction inhibitors; shares compounds with NOD2 RIPK2 PPI; CHO cells, NOD2-RIPK2 BLA complementation, CCF4 FRET; inhibition, % at 4.98 µM; actives 70% (n = 1,200);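 active = mean inhibition across replicates above a set limit taken from the earlier primary screen, cut at about 21% in these data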;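 also: 0% = DMSO-only wells and the high end = clavulanate BLA-blocked wells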
# BLA counter = hits BLA reporter in NOD2-RIPK2 inhibitor counterscreen. CHO BLA reporter, CCF4 FRET ratio. actives 57% (n = 1,200). shares compounds with NOD2 RIPK2 PPI. inhibition, % at 4.98 µM;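 active = mean inhibition above the low-control mean inhibition plus three low-control SD, cut at about 11% in these data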;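 also: 0% = DMSO only wells and 100% = clavulanate high control wells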
# An asterisk follows results filed as active; . = not tested or not shown. Rows were chosen to be rich in hits. Some 2.1% of all compounds tested hit in one or more screens of this group.
SMILES,NOD2 RIPK2 PPI,beta cell repl,TLR4-MyD88 BLA,TLR9-MyD88 block,MC4R antagonist,MC4R barr agon,NOD2-RIPK2 conf,BLA counter,others
CC[C@H]1c2ccccc2[C@@H]2CC[C@H]1N2c1ccccc1,-12.6,.,.,.,.,.,.,.,
CCOC(=O)[C@]12Cc3cc(Cl)ccc3[C@H]1N(C1CCCCC1)C(=O)c1ccccc12,66.1*,.,.,.,.,.,68.0*,-0.2,
CCOC(=O)[C@]12Cc3cc(Cl)ccc3[C@H]1N(C(C)C)C(=O)c1ccccc12,30.5*,.,.,.,.,.,66.8*,2.8,
COC(=O)C1=C(C(=O)OC)C2OC1c1cc3ccccc3cc12,88.1*,.,.,17.9,9.8,-1.7,86.2*,19.3*,
COc1cc(/C=C/c2nc3ccccc3c(=O)n2-c2cccc(O)c2)ccc1O,21.0*,-5.3,.,13.6,11.8,0.2,5.0,13.6*,
O=C1NC2C(=CC(O)C(O)C2O)c2cc3c(c(O)c21)OCO3 (stereo not given),29.9*,.,.,-1.0,-5.5,-1.6,26.8*,-7.4,
CCC1([N+](=O)[O-])COP(N)(=O)OC1 (stereo not given),-12.7,.,.,-8.4,-1.6,-0.7,.,.,
CN1Cc2cnnn2-c2ccccc2C1C#N (stereo not given),8.1,.,.,-9.1,1.3,1.4,.,.,
CCOC(=O)[C@]12Cc3cc(OC)ccc3[C@H]1N(C(C)C)C(=O)c1cc(OC)ccc12,-4.6,.,.,.,.,.,.,.,
CCCCCN1C(=O)c2cc(OC)ccc2[C@@]2(C(=O)OCC)Cc3cc(Cl)ccc3[C@@H]12,45.7*,.,.,.,.,.,44.0*,-1.9,
O=C1NC2C(O)C(O)C(O)C(O)C2c2cc3c(c(O)c21)OCO3 (stereo not given),22.1*,.,.,3.6,6.6,-0.8,29.0*,-1.8,
COc1ccc(CCNC2CCCCC2)cc1,5.4,-0.9,-13.5,-0.3,5.5,-4.2,.,.,
CCCCOC(=O)COc1cc(C)cc2oc(=O)c3c(c12)CCC3,4.5,6.2,-4.6,4.5,4.1,-1.8,.,.,
O=C1C=C2c3ccccc3CC(C(=O)O)C2CC1 (stereo not given),1.5,.,.,.,.,.,.,.,
COc1ccc(OC(=O)N(C)C[C@@H]2OCc3ccccc3-c3c(n(C)c4ccccc34)C(=O)N([C@H](C)CO)C[C@@H]2C)cc1,4.3,.,.,5.7,6.2,-1.4,.,.,
c1coc(CN2Cc3ccccc3-n3nncc3C2)c1,-1.6,.,.,14.1,1.7,0.4,.,.,
CCOC(=O)[C@]12Cc3cc(OC)ccc3[C@H]1N(C1CCCCC1)C(=O)c1ccccc12,50.4*,.,.,.,.,.,61.6*,0.0,
COC(=O)[C@@H]1[C@@H](C(=O)OC)C2(c3ccccc3-c3ccccc32)N(c2ccc(Cl)cc2)N1C#N,71.3*,-3.8,7.7,2.2,4.5,-1.4,67.7*,1.6,
CC(=O)OCC12CC(OC(=O)CC(C)C)C(C)=CC1OC1C(O)C(OC(C)=O)C2(C)C12CO2 (stereo not given),22.9*,.,.,-10.1,-3.1,-1.3,23.2*,-7.3,
COc1ccc(C[C@H]2NC[C@H](O)[C@H]2OC(C)=O)cc1,26.1*,-7.7,.,15.1,2.5,0.3,29.1*,1.2,
CCOC(=O)[C@]12Cc3cc(OC)ccc3[C@H]1N(C)C(=O)c1ccccc12,-14.4,.,.,.,.,.,.,.,
CN(Cc1cccc(-c2ccncc2)c1)C(=O)Oc1ccc([N+](=O)[O-])cc1,9.7,.,.,.,.,.,.,.,
CCC1(CC)C(=O)NC(=O)N(CCc2ccccn2)C1=O,-10.2,.,.,8.6,-1.2,-0.6,.,.,
N#CC1c2ccccc2-n2nncc2CN1Cc1cc(Cl)cc(Cl)c1 (stereo not given),58.8*,.,.,12.9,20.2,-0.8,43.4*,-2.5,
CCOC(=O)[C@]12Cc3cc(Cl)ccc3[C@H]1N(C)C(=O)c1ccccc12,-13.6,.,.,.,.,.,.,.,
CCOC(=O)[C@]12Cc3c(cc(OC)c(OC)c3OC)[C@H]1N(CCC(=O)OC)C(=O)c1ccccc12,-7.1,.,.,.,.,.,.,.,
CC1CC(C)CC(C)C(O)C(C#N)=CC=CCC(C2CCCC2C(=O)O)OC(=O)CC(O)C(C)C1 (stereo not given),29.9*,.,.,5.5,6.2,-3.2,28.2*,-5.4,
C=CCOC(=O)COc1cc(C)cc2oc(=O)c3c(c12)CCC3,0.2,0.3,-2.7,0.7,3.1,11.3*,.,.,MC4R barr conf=9.0*;MOR DOR agonist=5.2
C[n+]1c(-c2ccccc2)c2cc(N)ccc2c2ccc(N)cc21,27.8*,-7.6,.,11.3,-34.3,-0.7,-0.7,-2.6,
COC(=O)C1=C(c2ccc3ccccc3c2)C[C@@H]2CC[C@H]1N2C,-0.7,-0.3,.,-5.2,-8.3,-1.0,.,.,
